ChEMBL document CHEMBL4414574, “Structure-Based Discovery and Development of a Series of Potent and Selective Bromodomain and Extra-Terminal Protein Inhibitors” (J Med Chem, 2019)
Activity calls are given as the source filed them. The calls are words filed in the database; no cut-off is given here.

Tests used:
Cytochrome P450 1A2 = target: T1, Cytochrome P450 1A2 (Homo sapiens, UniProt P05177); assay: Time-dependent inhibition of CYP1A2 in human liver microsomes at 10 uM using phenacetin as substrate preincubated up to 30 mins followed by NADPH generating system addition and measured after 10 mins; type: ADME
T1 sequence (P05177 whole entry): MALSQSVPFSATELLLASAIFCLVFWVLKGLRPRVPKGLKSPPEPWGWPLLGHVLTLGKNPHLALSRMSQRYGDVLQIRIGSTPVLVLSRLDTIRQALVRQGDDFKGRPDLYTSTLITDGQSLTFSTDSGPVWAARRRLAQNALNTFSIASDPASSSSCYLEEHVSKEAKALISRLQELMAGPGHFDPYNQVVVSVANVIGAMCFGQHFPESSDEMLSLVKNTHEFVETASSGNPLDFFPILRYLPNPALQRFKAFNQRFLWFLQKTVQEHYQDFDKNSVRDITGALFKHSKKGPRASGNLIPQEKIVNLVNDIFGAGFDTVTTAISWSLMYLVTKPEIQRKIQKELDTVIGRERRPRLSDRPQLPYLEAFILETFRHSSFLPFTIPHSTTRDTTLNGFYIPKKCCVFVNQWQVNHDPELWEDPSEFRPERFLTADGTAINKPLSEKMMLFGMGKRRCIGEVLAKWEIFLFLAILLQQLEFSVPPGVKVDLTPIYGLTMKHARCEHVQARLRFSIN
How it was run: (§1)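 Human liver microsomes 0.2 mg/mL, 100 mM phosphate pH 7.4, 10 μM test compound, preincubated 0, 5, 10 and 30 min at 37 °C; then NADPH plus probe cocktail (5 μM midazolam, 50 μM testosterone, 5 μM dextromethorphan, 10 μM diclofenac, 50 μM phenacetin, 50 μM S-(+)-mephenytoin) added; 10 min reaction; kobs in units of 10^-4/min.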

[1] = Metabolic stability in mouse liver microsomes at 1 uM preincubated for 5 mins followed by NADPH addition and measured after 5 to 30 mins by LC/MS/MS analysis; type: ADME, Microsome
How it was run: (§2)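 Liver microsomes (0.5 mg/mL) preincubated 5 min at 37 °C with 1 μM compound in 0.1 M phosphate buffer pH 7.4 containing 1 mM EDTA and 5 mM MgCl2; started with 1 mM NADPH; sampled at 0, 5, 10 and 30 min; quenched with cold acetonitrile; parent remaining quantified by LC/MS/MS.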

MM1.S = assay: Antiproliferative activity against human MM1S cells after 72 hrs by CCK8 or SRB assay; type: functional, cell-based
How it was run: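 IC50 against MM.1S cell proliferation was taken as the mean of three independent experiments, each run in triplicate, reported with SEM.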

Cytochrome P450 2C19 = Cytochrome P450 2C19 (Homo sapiens, UniProt P33261); assay: Time-dependent inhibition of CYP2C19 in human liver microsomes at 10 uM using mephenytoin as substrate preincubated up to 30 mins followed by NADPH generating system addition and measured after 10 mins; type: ADME; how it was run: as §1
Chain of Cytochrome P450 2C19 (P33261 whole entry): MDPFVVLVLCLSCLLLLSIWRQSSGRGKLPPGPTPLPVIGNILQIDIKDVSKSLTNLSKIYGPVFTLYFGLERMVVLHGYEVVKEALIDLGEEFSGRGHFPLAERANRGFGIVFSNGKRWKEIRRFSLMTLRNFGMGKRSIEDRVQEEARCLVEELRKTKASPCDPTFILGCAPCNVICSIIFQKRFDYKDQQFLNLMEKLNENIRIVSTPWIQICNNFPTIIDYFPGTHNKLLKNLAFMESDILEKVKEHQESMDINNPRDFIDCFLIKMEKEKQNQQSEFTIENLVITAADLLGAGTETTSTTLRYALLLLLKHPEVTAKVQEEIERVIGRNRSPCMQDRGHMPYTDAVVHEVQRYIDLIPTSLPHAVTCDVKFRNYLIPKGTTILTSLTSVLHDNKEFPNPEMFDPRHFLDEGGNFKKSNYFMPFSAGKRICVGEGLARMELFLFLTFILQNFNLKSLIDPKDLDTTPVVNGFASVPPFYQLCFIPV

[2] = Cmax in ICR mouse at 10 mg/kg, po administered via gavage measured after 0.25 to 24 hrs by UPLC/MS analysis; type: ADME, organism-based; design: dose 10 mg/kg, route oral; conditions: in vivo
How it was run: (§3)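 Male ICR mice dosed orally in 1% DMSO/0.5% HPMC vehicle; plasma or brain drug levels used to derive Tmax, Cmax, AUC0-t, AUC0-inf and T1/2.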

Cytochrome P450 2C9 = Cytochrome P450 2C9 (Homo sapiens, UniProt P11712); assay: Time-dependent inhibition of CYP2C9 in human liver microsomes at 10 uM using diclofenac as substrate preincubated up to 30 mins followed by NADPH generating system addition and measured after 10 mins; type: ADME; how it was run: as §1
Chain of Cytochrome P450 2C9 (P11712 whole entry): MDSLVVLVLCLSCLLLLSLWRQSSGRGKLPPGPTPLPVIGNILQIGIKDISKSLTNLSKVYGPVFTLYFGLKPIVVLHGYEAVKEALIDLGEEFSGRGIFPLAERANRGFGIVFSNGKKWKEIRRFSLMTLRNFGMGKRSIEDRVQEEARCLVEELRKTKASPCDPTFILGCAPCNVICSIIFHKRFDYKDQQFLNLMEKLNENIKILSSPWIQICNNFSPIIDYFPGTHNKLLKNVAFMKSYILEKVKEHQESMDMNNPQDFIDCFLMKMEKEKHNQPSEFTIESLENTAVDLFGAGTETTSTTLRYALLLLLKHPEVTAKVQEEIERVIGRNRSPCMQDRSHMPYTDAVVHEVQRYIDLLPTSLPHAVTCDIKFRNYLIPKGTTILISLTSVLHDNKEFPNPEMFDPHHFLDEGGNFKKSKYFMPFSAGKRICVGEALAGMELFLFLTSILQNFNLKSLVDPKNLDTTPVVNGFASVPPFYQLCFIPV

[3] = Half life in ICR mouse at 10 mg/kg, po administered via gavage measured after 0.25 to 24 hrs by UPLC/MS analysis; type: ADME, organism-based; conditions: in vivo; how it was run: as §3
[4] = AUC (0 to t) in ICR mouse at 10 mg/kg, po administered via gavage measured after 0.25 to 24 hrs by UPLC/MS analysis; type: ADME, organism-based; design: time 0.25-24 hr, dose 10 mg/kg, route oral; conditions: in vivo
How it was run: (§4)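 Male ICR mice were dosed orally in 1% DMSO/0.5% HPMC vehicle. Plasma (and brain, where stated) concentrations gave Tmax, Cmax, T1/2, AUC0-t and AUC0-inf.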

Cytochrome P450 3A4 = Cytochrome P450 3A4 (Homo sapiens, UniProt P08684); assay: Time-dependent inhibition of CYP3A4 in human liver microsomes at 10 uM using midazolam or testosterone as substrate preincubated up to 30 mins followed by NADPH generating system addition and measured after 10 mins; type: ADME; how it was run: as §1
Chain of Cytochrome P450 3A4 (P08684 whole entry): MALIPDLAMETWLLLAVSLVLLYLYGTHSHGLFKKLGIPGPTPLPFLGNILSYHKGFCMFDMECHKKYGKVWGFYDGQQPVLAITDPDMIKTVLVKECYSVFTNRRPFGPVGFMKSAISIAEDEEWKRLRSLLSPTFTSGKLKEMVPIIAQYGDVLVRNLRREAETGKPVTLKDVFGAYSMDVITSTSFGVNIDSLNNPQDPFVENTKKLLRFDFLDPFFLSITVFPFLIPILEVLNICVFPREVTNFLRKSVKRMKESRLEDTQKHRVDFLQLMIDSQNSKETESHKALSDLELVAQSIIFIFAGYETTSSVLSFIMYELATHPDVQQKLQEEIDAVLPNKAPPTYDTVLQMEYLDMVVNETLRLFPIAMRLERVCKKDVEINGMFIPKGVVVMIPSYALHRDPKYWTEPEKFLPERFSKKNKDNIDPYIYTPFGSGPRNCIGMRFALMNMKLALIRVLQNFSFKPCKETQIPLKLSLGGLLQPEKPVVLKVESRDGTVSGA

[5] = target: T2, Bromodomain-containing protein 4 (Homo sapiens, UniProt O60885); assay: Displacement of 5-FITC labelled (+)-JQ1 from His6-tagged human BRD4 bromodomain 1 expressed in Escherichia coli BL21(DE3) )-codon plus-RIL cells incubated for 4 hrs in dark condition by fluorescence anisotropy binding assay
Cytochrome P450 2D6 = Cytochrome P450 2D6 (Homo sapiens, UniProt P10635); assay: Time-dependent inhibition of CYP2D6 in human liver microsomes at 10 uM using dextromethorphan as substrate preincubated up to 30 mins followed by NADPH generating system addition and measured after 10 mins; type: ADME; how it was run: as §1
Chain of Cytochrome P450 2D6 (P10635 whole entry): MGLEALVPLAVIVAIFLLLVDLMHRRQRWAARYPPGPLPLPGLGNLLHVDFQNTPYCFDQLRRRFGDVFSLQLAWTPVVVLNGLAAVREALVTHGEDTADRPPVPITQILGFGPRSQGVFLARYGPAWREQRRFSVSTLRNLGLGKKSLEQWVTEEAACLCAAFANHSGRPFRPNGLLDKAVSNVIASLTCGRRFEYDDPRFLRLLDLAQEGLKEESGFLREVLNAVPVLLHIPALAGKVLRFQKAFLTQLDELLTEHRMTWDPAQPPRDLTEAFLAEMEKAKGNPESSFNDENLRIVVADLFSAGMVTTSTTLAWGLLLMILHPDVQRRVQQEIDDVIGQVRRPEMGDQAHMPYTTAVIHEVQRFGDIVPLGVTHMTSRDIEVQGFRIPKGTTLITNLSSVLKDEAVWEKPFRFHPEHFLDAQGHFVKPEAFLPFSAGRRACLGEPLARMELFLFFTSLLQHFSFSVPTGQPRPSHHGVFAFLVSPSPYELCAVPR

[6] = Metabolic stability in human liver microsomes at 1 uM preincubated for 5 mins followed by NADPH addition and measured after 5 to 30 mins by LC/MS/MS analysis; type: ADME, Microsome; how it was run: as §2
[7] = AUC (0 to infinity) in ICR mouse at 10 mg/kg, po administered via gavage measured after 0.25 to 24 hrs by UPLC/MS analysis; type: ADME, organism-based; design: dose 10 mg/kg, route oral, time infinity; conditions: in vivo; how it was run: as §4
[8] = Tmax in ICR mouse at 10 mg/kg, po administered via gavage measured after 0.25 to 24 hrs by UPLC/MS analysis; type: ADME, organism-based; conditions: in vivo
How it was run: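 Male ICR mice dosed orally (3, 10 or 100 mg/kg, per line) in 1% DMSO/0.5% HPMC vehicle; plasma drug levels measured.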

NCI-H522 = assay: Antiproliferative activity against human NCI-H522 cells after 72 hrs by CCK8 or SRB assay; type: functional, cell-based
NCI-H1299 = assay: Antiproliferative activity against human NCI-H1299 cells after 72 hrs by CCK8 or SRB assay; type: functional, cell-based
MDA-MB-436 = assay: Antiproliferative activity against human MDA-MB-436 cells after 72 hrs by CCK8 or SRB assay; type: functional, cell-based
Homo sapiens = organism: Homo sapiens; assay: Antiproliferative activity against human TY82 cells after 72 hrs by CCK8 or SRB assay; type: functional, cell-based
MV4-11 = assay: Antiproliferative activity against human MV4-11 cells after 72 hrs by CCK8 or SRB assay; type: functional, cell-based
HT-29 = assay: Antiproliferative activity against human HT-29 cells after 72 hrs by CCK8 or SRB assay; type: functional, cell-based
AGS = assay: Antiproliferative activity against human AGS cells after 72 hrs by CCK8 or SRB assay; type: functional, cell-based
SW-620 = assay: Antiproliferative activity against human SW620 cells after 72 hrs by CCK8 or SRB assay; type: functional, cell-based
BT-549 = assay: Antiproliferative activity against human BT549 cells after 72 hrs by CCK8 or SRB assay; type: functional, cell-based
SK-OV-3 = assay: Antiproliferative activity against human SKOV3 cells after 72 hrs by CCK8 or SRB assay; type: functional, cell-based
HuTu80 = assay: Antiproliferative activity against human HuTu 80 cells after 72 hrs by CCK8 or SRB assay; type: functional, cell-based
RKO = assay: Antiproliferative activity against human RKO cells after 72 hrs by CCK8 or SRB assay; type: functional, cell-based
KG-1 = assay: Antiproliferative activity against human KG1 cells after 72 hrs by CCK8 or SRB assay; type: functional, cell-based
Hep 3B2 = assay: Antiproliferative activity against human Hep3B cells after 72 hrs by CCK8 or SRB assay; type: functional, cell-based
MDA-MB-468 = assay: Antiproliferative activity against human MDA-MB-468 cells after 72 hrs by CCK8 or SRB assay; type: functional, cell-based
A549 = assay: Antiproliferative activity against human A549 cells after 72 hrs by CCK8 or SRB assay; type: functional, cell-based
[9] = target: Bromodomain-containing protein 2 (Homo sapiens) (UniProt P25440); assay: Inhibition of BRD2 bromodomain 2 (unknown origin)
Chain of Bromodomain-containing protein 2 (Homo sapiens) (P25440 whole entry, looked up): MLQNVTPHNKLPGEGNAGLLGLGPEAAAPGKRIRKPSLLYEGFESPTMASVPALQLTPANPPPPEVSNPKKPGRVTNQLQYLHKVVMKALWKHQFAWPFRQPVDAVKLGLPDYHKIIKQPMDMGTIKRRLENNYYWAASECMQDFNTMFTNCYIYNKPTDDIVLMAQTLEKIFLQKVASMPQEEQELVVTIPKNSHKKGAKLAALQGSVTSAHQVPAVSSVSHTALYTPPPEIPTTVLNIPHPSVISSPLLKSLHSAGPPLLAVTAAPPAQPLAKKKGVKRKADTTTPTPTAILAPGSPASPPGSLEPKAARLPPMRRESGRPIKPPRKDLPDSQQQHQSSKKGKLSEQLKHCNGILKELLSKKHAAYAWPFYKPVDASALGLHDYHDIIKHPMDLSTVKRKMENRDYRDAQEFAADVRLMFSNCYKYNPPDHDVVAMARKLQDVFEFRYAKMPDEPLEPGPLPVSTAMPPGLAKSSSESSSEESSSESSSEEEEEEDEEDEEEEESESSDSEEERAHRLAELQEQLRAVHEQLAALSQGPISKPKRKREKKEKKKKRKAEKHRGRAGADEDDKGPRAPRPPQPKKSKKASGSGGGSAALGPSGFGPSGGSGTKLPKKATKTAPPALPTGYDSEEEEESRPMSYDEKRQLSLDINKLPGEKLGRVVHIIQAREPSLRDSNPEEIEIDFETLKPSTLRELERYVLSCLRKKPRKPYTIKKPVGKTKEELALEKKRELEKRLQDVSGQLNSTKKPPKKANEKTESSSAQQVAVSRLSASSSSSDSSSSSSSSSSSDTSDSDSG
How it was run: (§5)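 Bromodomain binding panel (32 bromodomains) screened at 1 μM; primary binding read-out reported as percent of control, lower values meaning stronger binding.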

[10] = target: T2, Bromodomain-containing protein 4; assay: Inhibition of BRD4 bromodomain 2 (unknown origin)
[11] = target: Histone acetyltransferase p300 (Homo sapiens) (UniProt Q09472); assay: Inhibition of EP300 (unknown origin) at 1 uM; how it was run: as §5
[12] = target: T2, Bromodomain-containing protein 4; assay: Inhibition of BRD4 bromodomain 1 (unknown origin)
How it was run: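 BRD4 BD1 (His6-tagged, E. coli BL21(DE3)-expressed, Ni-NTA purified) at 10 nM with 5 nM FITC-labelled (+)-JQ1 tracer; 50 mM HEPES pH 7.4, 150 mM NaCl, 0.5 mM CHAPS, DMSO 2‰ final; graded inhibitor; 4 h dark equilibration at room temperature; fluorescence anisotropy read (ex 485/em 530 nm). IC50 from two independent experiments in duplicate, mean ± SEM.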

[13] = target: Bromodomain-containing protein 2 (Homo sapiens) (UniProt P25440); assay: Inhibition of BRD2 bromodomain 1 (unknown origin)

Cc1ccc(-n2cnnc2-c2ccc3c(c2)N(C2CC2)C(C)C(=O)N3C)cc1 (configuration not stated)
TDI (Cytochrome P450 1A2): Not Active | Stability [1]: Stable | IC50 (MM1.S): 6.7 nM | TDI (Cytochrome P450 2C19): Not Active | Cmax [2]: 163 ng/mL | TDI (Cytochrome P450 2C9): Not Active | half-life [3]: 90 min | AUC(0-t) [4]: 161 ng·h/mL | TDI (Cytochrome P450 3A4): Not Active | IC50 [5]: 8.6 nM | TDI (Cytochrome P450 2D6): Not Active | Stability [6]: Stable | AUC(0-inf) [7]: 164 ng·h/mL | Tmax [8]: 18 min

Cc1sc2c(c1C)C(c1ccc(Cl)cc1)=N[C@@H](CC(=O)OC(C)(C)C)c1nnc(C)n1-2
Activity (NCI-H522): Active | Activity (NCI-H1299): Active | Activity (MDA-MB-436): Active | Activity (Homo sapiens): Active | Activity (MV4-11): Active | Activity (HT-29): Active | Activity (AGS): Active | Activity (SW-620): Active | Activity (BT-549): Active | Activity (SK-OV-3): Active | Activity (HuTu80): Active | Activity (RKO): Active | Activity (KG-1): Active | Activity (Hep 3B2): Active | Activity (MDA-MB-468): Active | Activity (A549): Active

Cc1ccc(-n2nc(C(=O)N3CCN(C)CC3)nc2-c2ccc3c(c2)N(C2CCCC2)[C@H](C)C(=O)N3C)cc1F
IC50 (MM1.S): 13 nM | Cmax [2]: 4970 ng/mL | half-life [3]: 90 min | AUC(0-t) [4]: 8150 ng·h/mL | inhibition [9]: Active | IC50 [5]: 4.2 nM | inhibition [10]: Active | inhibition [11]: inactive | inhibition [12]: Active | inhibition activity call (active/inactive) [13]: Active | AUC(0-inf) [7]: 8360 ng·h/mL | Tmax [8]: 18 min
